The results in this text go back to ChEMBL document CHEMBL1126020, “Potent non-6-fluoro-substituted quinolone antibacterials: synthesis and biological activity” (1992).

What all share (assay type): functional
One experiment relates to Proteus mirabilis. Kind of experiment: In vitro antimicrobial activity against strain Proteus mirabilis 9900. The method in brief: (§1)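 MICs by serial 2-fold broth dilution in nutrient broth. Inoculum adjusted to 10^6 CFU/mL, with compounds tested from 0.0005 to 250 μg/mL. Plates incubated 18 h at 37 °C. MIC taken as the lowest concentration preventing visible bacterial growth.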

The subject of the next experiment is Pseudomonas aeruginosa. Kind of experiment: In vitro antimicrobial activity against strain Pseudomonas aeruginosa 9843. The method in brief:
as §1

Another experiment relates to Streptococcus pneumoniae. Kind of experiment: In vitro antimicrobial activity against strain Streptococcus pneumoniae 9585. In short, it runs like this: as §1
For the next experiment, the system named is Enterobacter cloacae. Kind of experiment: In vitro antimicrobial activity against strain Enterobacter cloacae 9656.
The next experiment relates to Enterococcus faecalis. Kind of experiment: In vitro antimicrobial activity against strain Enterococcus faecalis 9809. In short, it runs like this: as §1
For the next experiment, the system named is Staphylococcus aureus. Kind of experiment: In vitro antimicrobial activity against strain Staphylococcus aureus 9537. The method in brief: as §1
For the next experiment, the system named is Klebsiella pneumoniae. Kind of experiment: In vitro antimicrobial activity against strain Klebsiella pneumoniae 9664. In short, it runs like this:
as §1

The subject of a further experiment is Morganella morganii. Kind of experiment: In vitro antimicrobial activity against strain Morganella morganii 15153. The method in brief:
as §1

The next experiment has as its system Escherichia coli. Kind of experiment: In vitro antimicrobial activity against strain Escherichia coli 15119. The method in brief: as §1

Structures are written as SMILES. In brackets after ≈: the same amount, converted by molar mass.

By MIC is commonly meant the least concentration at which growth counts as inhibited. Lower therefore signals greater potency. Regarding `NC1CCN(c2cc3c(cc2F)c(=O)c(C(=O)O)cn3C2CC2)C1` (stereo not given), the MIC in the experiment on Proteus mirabilis worked out at 0.03 µg/mL (≈ 0.0905 µM); in the experiment with Pseudomonas aeruginosa it was 0.25 µg/mL (≈ 0.754 µM); against Streptococcus pneumoniae, 0.13 µg/mL (≈ 0.392 µM); in the experiment with Enterobacter cloacae, 0.004 µg/mL (≈ 0.0121 µM); in the experiment on Enterococcus faecalis, 0.25 µg/mL (≈ 0.754 µM); against Staphylococcus aureus it was 0.03 µg/mL (≈ 0.0905 µM). The figures for the MIC in the experiment on Klebsiella pneumoniae, against Morganella morganii and with Escherichia coli were 0.03 µg/mL (≈ 0.0905 µM), 0.016 µg/mL (≈ 0.0483 µM) and 0.004 µg/mL (≈ 0.0121 µM), respectively.
Regarding `NC1CCN(c2c(F)cc3c(=O)c(C(=O)O)cn(C4CC4)c3c2F)C1` (stereo not given), the MIC against Proteus mirabilis was 0.016 µg/mL (≈ 0.0458 µM); in the experiment on Pseudomonas aeruginosa it was 0.13 µg/mL (≈ 0.372 µM); with Streptococcus pneumoniae it was 0.03 µg/mL (≈ 0.0859 µM); against Enterobacter cloacae, 0.016 µg/mL (≈ 0.0458 µM); in the experiment with Enterococcus faecalis, 2 µg/mL (≈ 5.73 µM); with Staphylococcus aureus, 0.008 µg/mL (≈ 0.0229 µM). The figures for the MIC against Klebsiella pneumoniae, against Morganella morganii and against Escherichia coli were 0.03 µg/mL (≈ 0.0859 µM), 0.016 µg/mL (≈ 0.0458 µM) and 0.008 µg/mL (≈ 0.0229 µM), respectively.
`NC1CCN(c2cc(F)c3c(=O)c(C(=O)O)cn(C4CC4)c3c2F)C1` (stereo not given): the MIC in the experiment on Proteus mirabilis was determined as 0.13 µg/mL (≈ 0.372 µM); with Pseudomonas aeruginosa, 2 µg/mL (≈ 5.73 µM); with Streptococcus pneumoniae it was 4 µg/mL (≈ 11.5 µM); with Enterobacter cloacae, 0.06 µg/mL (≈ 0.172 µM); in the experiment on Enterococcus faecalis, 4 µg/mL (≈ 11.5 µM); in the experiment with Staphylococcus aureus it was 0.13 µg/mL (≈ 0.372 µM). Also, the results for the MIC against Klebsiella pneumoniae, in the experiment with Morganella morganii and against Escherichia coli were 0.13 µg/mL (≈ 0.372 µM), 0.06 µg/mL (≈ 0.172 µM) and 0.06 µg/mL (≈ 0.172 µM), respectively.
In the case of `NC1CCN(c2ccc3c(=O)c(C(=O)O)cn(C4CC4)c3c2)C1` (stereo not given), the MIC with Proteus mirabilis amounted to 0.13 µg/mL (≈ 0.415 µM); in the experiment with Pseudomonas aeruginosa, 0.5 µg/mL (≈ 1.6 µM); against Streptococcus pneumoniae, 2 µg/mL (≈ 6.38 µM); with Enterobacter cloacae, 0.13 µg/mL (≈ 0.415 µM); against Enterococcus faecalis, 4 µg/mL (≈ 12.8 µM); with Staphylococcus aureus, 0.25 µg/mL (≈ 0.798 µM). The MIC in the experiment with Klebsiella pneumoniae was 0.06 µg/mL (≈ 0.191 µM); against Morganella morganii, 0.13 µg/mL (≈ 0.415 µM); with Escherichia coli, 0.008 µg/mL (≈ 0.0255 µM).
With `NC1CCN(c2cc(F)c3c(=O)c(C(=O)O)cn(C4CC4)c3c2)C1` (stereo not given), the MIC was 0.5 µg/mL (≈ 1.51 µM) against Proteus mirabilis; 4 µg/mL (≈ 12.1 µM) in the experiment with Pseudomonas aeruginosa; 4 µg/mL (≈ 12.1 µM) against Streptococcus pneumoniae; 0.13 µg/mL (≈ 0.392 µM) against Enterobacter cloacae; 16 µg/mL (≈ 48.3 µM) in the experiment on Enterococcus faecalis; 1 µg/mL (≈ 3.02 µM) against Staphylococcus aureus. Also, the results for the MIC against Klebsiella pneumoniae, in the experiment on Morganella morganii and with Escherichia coli were 0.5 µg/mL (≈ 1.51 µM), 0.25 µg/mL (≈ 0.754 µM) and 0.13 µg/mL (≈ 0.392 µM), respectively.
For the molecule `NC1CCN(c2ccc3c(=O)c(C(=O)O)cn(C4CC4)c3c2F)C1` (stereo not given), the MIC in the experiment with Proteus mirabilis is 0.03 µg/mL (≈ 0.0905 µM); with Pseudomonas aeruginosa, 0.25 µg/mL (≈ 0.754 µM); with Streptococcus pneumoniae, 0.5 µg/mL (≈ 1.51 µM); in the experiment on Enterobacter cloacae, 0.03 µg/mL (≈ 0.0905 µM); with Enterococcus faecalis, 0.25 µg/mL (≈ 0.754 µM); in the experiment on Staphylococcus aureus, 0.03 µg/mL (≈ 0.0905 µM). For the same molecule, the results for the MIC against Klebsiella pneumoniae, against Morganella morganii and in the experiment with Escherichia coli were 0.016 µg/mL (≈ 0.0483 µM), 0.016 µg/mL (≈ 0.0483 µM) and 0.008 µg/mL (≈ 0.0241 µM), respectively.
Regarding `O=C(O)c1cn(C2CC2)c2cc(N3CCNCC3)c(F)cc2c1=O` [CIPROFLOXACIN], the MIC is 0.008 µg/mL (≈ 0.0241 µM) against Proteus mirabilis; 0.25 µg/mL (≈ 0.754 µM) against Streptococcus pneumoniae; 0.5 µg/mL (≈ 1.51 µM) in the experiment with Enterococcus faecalis; 0.06 µg/mL (≈ 0.181 µM) against Staphylococcus aureus; 0.06 µg/mL (≈ 0.181 µM) in the experiment on Klebsiella pneumoniae; 0.08 µg/mL (≈ 0.241 µM) against Morganella morganii.
